In ChEMBL document CHEMBL1142048, “Design, synthesis and structure-activity relationship studies of hexahydropyrazinoquinolines as a novel class of potent and selective dopamine receptor 3 (D3) ligands” (Bioorg Med Chem Lett, 2005):

Key:
[1] = Binding affinity for D2-like [3H]spiperone receptor was determined using caudate-putamen of adult male Spragueo?=Dawley rats; assay type: tissue-based, Rattus norvegicus
How it was run: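 Rat caudate-putamen membranes, adult male Sprague–Dawley. Buffer 50 mM Tris–HCl, 5 mM KCl, 2 mM MgCl2, 2 mM CaCl2, pH 7.4 at 23 °C. [3H]spiperone 0.2 nM, with nonspecific binding defined by 1 μM (+)-butaclamol. Compounds were dissolved in 100% EtOH up to 5 mM (stock). Ki was derived from the radioligand KD.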

[2] = Binding affinity for D1-like [3H]-SCH- 23390 receptor was determined using caudate-putamen of adult male Spragueo?=Dawley rats; assay type: tissue-based, Rattus norvegicus
How it was run: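 Rat caudate-putamen membranes, adult male Sprague–Dawley. Buffer 50 mM Tris–HCl, 5 mM KCl, 2 mM MgCl2, 2 mM CaCl2, pH 7.4 at 23 °C. [3H]SCH 23390 0.3 nM, with nonspecific binding defined by 1 μM (+)-butaclamol. Compounds were dissolved in 100% EtOH up to 5 mM (stock).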

D(3) dopamine receptor = D(3) dopamine receptor (Rattus norvegicus, UniProt P19020); experiment: biochemical
Sequence of D(3) dopamine receptor (P19020 whole entry): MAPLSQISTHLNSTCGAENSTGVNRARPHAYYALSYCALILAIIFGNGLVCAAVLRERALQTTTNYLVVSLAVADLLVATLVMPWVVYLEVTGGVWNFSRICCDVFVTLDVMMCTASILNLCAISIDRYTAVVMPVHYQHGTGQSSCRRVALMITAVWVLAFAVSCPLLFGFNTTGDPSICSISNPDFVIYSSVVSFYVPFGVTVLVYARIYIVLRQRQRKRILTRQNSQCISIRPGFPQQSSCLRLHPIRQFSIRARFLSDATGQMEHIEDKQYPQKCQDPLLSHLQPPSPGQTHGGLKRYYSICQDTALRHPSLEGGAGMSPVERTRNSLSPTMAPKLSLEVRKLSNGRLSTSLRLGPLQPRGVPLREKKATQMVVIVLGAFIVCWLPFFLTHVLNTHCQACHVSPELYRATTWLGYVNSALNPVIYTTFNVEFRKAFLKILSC

`O=C(NCCCCN1CCN2c3ccccc3CCC2C1)c1ccc2ccccc2c1` (stereo not drawn) showed a Ki [1] of 1570 nM, a Ki [2] of 791 nM and a Ki (D(3) dopamine receptor) of 18 nM.

For `COc1ccc2c(c1)N1CCN(CCCCNC(=O)c3ccc4ccccc4c3)CC1CC2` (stereo not drawn), the Ki [1] was 1120 nM, the Ki [2] was 5800 nM and the Ki (D(3) dopamine receptor) was 45 nM.

In the case of `COc1ccc2c(c1)CCC1CN(CCCCNC(=O)c3ccc4ccccc4c3)CCN21` (stereo not drawn), the Ki [1] is reported as > 250000 nM, the Ki [2] is reported as > 250000 nM and the Ki (D(3) dopamine receptor) is reported as 244 nM.

With `O=C(CCCCN1CCN2c3ccccc3CCC2C1)c1ccc(F)cc1` (stereo not drawn) the Ki [1] was 852 nM, the Ki [2] was 2470 nM and the Ki (D(3) dopamine receptor) was 381 nM.

In the case of `O=C(NCCN1CCN2c3ccccc3CCC2C1)c1ccc2ccccc2c1` (stereo not drawn), the Ki [1] is reported as 1390 nM, the Ki [2] is reported as 1220 nM and the Ki (D(3) dopamine receptor) is reported as 1650 nM.

With `O=C(CCN1CCN2c3ccccc3CCC2C1)c1ccc(F)cc1` (stereo not drawn) the Ki [1] was 3640 nM, the Ki [2] was 8890 nM and the Ki (D(3) dopamine receptor) was 2750 nM.

`O=C(NCCCN1CCN2c3ccccc3CCC2C1)c1ccc2ccccc2c1` (stereo not drawn) gave a Ki [1] of 2440 nM, a Ki [2] of 153000 nM and a Ki (D(3) dopamine receptor) of 1540 nM.

Work on `COc1ccccc1N1CCN(CCCCNC(=O)c2ccc3ccccc3c2)CC1` [BP-897] yielded a Ki [1] of 162 nM and a Ki [2] of 636 nM.

With `O=C(CN1CCN2c3ccccc3CCC2C1)c1ccc(F)cc1` (stereo not drawn) the Ki [1] was 3890 nM, the Ki [2] was 7950 nM and the Ki (D(3) dopamine receptor) was 7490 nM.

In the case of `O=C(CCCN1CCN2c3ccccc3CCC2C1)c1ccc(F)cc1` (stereo not drawn), the Ki [1] is reported as 243 nM, the Ki [2] is reported as 904 nM and the Ki (D(3) dopamine receptor) is reported as 304 nM.

Work on `COc1cccc2c1N1CCN(CCCCNC(=O)c3ccc4ccccc4c3)CC1CC2` (stereo not drawn) yielded a Ki [1] of 258 nM and a Ki [2] of 6050 nM.

In the case of `O=C(NCCCCN1CCN2c3ccccc3CCC2C1)c1ccc(-c2ccccc2)cc1` (stereo not drawn), the Ki [1] is reported as 220 nM, the Ki [2] is reported as 258 nM and the Ki (D(3) dopamine receptor) is reported as 22 nM.

For `COc1cccc2c1CCC1CN(CCCCNC(=O)c3ccc4ccccc4c3)CCN21` (stereo not drawn), the Ki [1] was 762 nM, the Ki [2] was 4600 nM and the Ki (D(3) dopamine receptor) was 5.8 nM.

With `O=C(NCCN1CCN2c3ccccc3CCC2C1)c1ccc(-c2ccccc2)cc1` (stereo not drawn) the Ki [1] was > 100000 nM, the Ki [2] was > 100000 nM and the Ki (D(3) dopamine receptor) was 23000 nM.

`O=C(NCCCN1CCN2c3ccccc3CCC2C1)c1ccc(-c2ccccc2)cc1` (stereo not drawn) gave a Ki [1] of 906 nM, a Ki [2] of 356 nM and a Ki (D(3) dopamine receptor) of 2520 nM.
